Measured values reported in ChEMBL document CHEMBL4266004, “Series of Alkynyl-Substituted Thienopyrimidines as Inhibitors of Protozoan Parasite Proliferation” (ACS Med Chem Lett, 2018).

Columns and labels:
[1] = test system: Trypanosoma brucei brucei; assay: Antitrypanosomal activity against Trypanosoma brucei brucei 427 after 48 hrs by presto blue dye based fluorescence assay; assay type: functional, organism-based; settings: Trypanosoma brucei, 427, 48 h
[2] = Selectivity index, ratio of TC50 for human HepG2 cells to EC50 for Trypanosoma brucei brucei 427; assay type: toxicity; settings: read-out: Selectivity Index
[3] = Cytotoxicity against mouse NIH/3T3 cells; assay type: cell-based, NIH3T3; settings: read-out: TC50 (the source's name)
Trypanosoma cruzi = assay: Antitrypanosomal activity against Trypanosoma cruzi Tulahuen intracellular amastigote harboring beta-galactosidase infected in mouse NIH/3T3 cells after 96 hrs by CPRG reagent based assay; assay type: functional, organism-based; settings: NIH3T3, 96 h
[4] = Selectivity index, ratio of TC50 for mouse NIH/3T3 cells to EC50 for Trypanosoma cruzi Tulahuen intracellular amastigote harboring beta-galactosidase; assay type: toxicity, cell-based; settings: read-out: Selectivity Index
How it was run: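 NIH 3T3 cells, the host line for intracellular T. cruzi amastigote culture, tested for toxicity. Selectivity = NIH3T3 TC50 / T. cruzi EC50.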

[5] = Selectivity index, ratio of TC50 for human HepG2 cells to EC50 for Leishmania major intracellular amastigotes harboring luciferase infected in mouse RAW264.7 cells; assay type: toxicity, cell-based; settings: read-out: Selectivity Index
How it was run: (§1)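 L. major amastigotes screened in duplicate or quadruplicate. Selectivity derived as HepG2 TC50 / L. major EC50.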

Leishmania major = assay: Antileishmanial activity against Leishmania major intracellular amastigotes harboring luciferase infected in mouse RAW264.7 cells after 96 hrs by luminescence assay; assay type: functional, organism-based; settings: RAW264.7, 96 h; how it was run: as §1
[6] = test system: Trypanosoma brucei brucei; assay: Antitrypanosomal activity against Trypanosoma brucei brucei 427 at 5 uM after 48 hrs by presto blue dye based fluorescence assay relative to control; assay type: functional
How it was run: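 Single-concentration screen of bloodstream T. brucei cultures at 5 μM, 5 × 10^4 cells/mL; percent proliferation inhibition recorded.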

[7] = Selectivity index, ratio of TC50 for human HepG2 cells to EC50 for Plasmodium falciparum D6 trophozoites; assay type: toxicity; settings: read-out: Selectivity Index
How it was run: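 P. falciparum D6 screened in duplicate or quadruplicate. Selectivity = HepG2 TC50 / P. falciparum EC50.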

[8] = Selectivity ratio of EC50 for antimalarial activity against Plasmodium falciparum W2 trophozoites to EC50 for atimalarial activity against Plasmodium falciparum D6 trophozoites; assay type: functional
Plasmodium falciparum = assay: Antimalarial activity against Plasmodium falciparum D6 trophozoites after 72 hrs by SYBR Green I dye-based fluorescence assay; assay type: functional, organism-based; settings: D6, 72 h
How it was run: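 P. falciparum D6 strain; compounds run in duplicate or quadruplicate; EC50 determined from dose-response.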

[9] = Selectivity ratio of EC50 for antimalarial activity against Plasmodium falciparum C235 trophozoites to EC50 for atimalarial activity against Plasmodium falciparum D6 trophozoites; assay type: functional
[10] = Cytotoxicity against human HepG2 cells; assay type: cell-based; settings: read-out: TC50 (the source's name)

Row | SMILES | EC50 [1] | selectivity ratio [2] | CC50 [3] | EC50 (Trypanosoma cruzi) | selectivity ratio [4] | selectivity ratio [5] | EC50 (Leishmania major) | Activity [6] | selectivity ratio [7] | Ratio EC50 [8] | EC50 (Plasmodium falciparum) | Ratio EC50 [9] | CC50 [10]
1 | CN1CCN(CC#Cc2cc3c(Nc4ccc(OCc5cccc(F)c5)c(Cl)c4)ncnc3s2)CC1 | 1 µM | 15 | 6.7 µM | 3.5 µM | 1.9 | 1.9 | 8.1 µM | >75% | 58 | < 3 | 0.26 µM | < 3 | 15 µM
2 | COCC#Cc1cc2ncnc(Nc3ccc(OCc4cccc(F)c4)c(Cl)c3)c2s1 | 3.4 µM | > 9.7 | > 50 µM | 30.7 µM | > 1.6 | > 3.5 | 9.4 µM | >75% | > 5.6 | – | 5.9 µM | – | > 33 µM
3 | CN(C)CC#Cc1cc2c(Nc3ccc(OCc4cccc(F)c4)c(Cl)c3)ncnc2s1 | 2.5 µM | > 13 | 41 µM | 2.6 µM | 16 | > 5.8 | 5.5 µM | >75% | > 21 | – | 1.5 µM | – | > 32 µM
4 | Fc1cccc(COc2ccc(Nc3ncnc4sc(C#CCN5CCCC5)cc34)cc2Cl)c1 | > 2.5 µM | – | – | – | – | > 7 | 4.3 µM | >75% | > 214 | < 3 | 0.14 µM | < 3 | > 30 µM
5 | Fc1cccc(COc2ccc(Nc3ncnc4cc(C#C[C@@H]5CCCN5)sc34)cc2Cl)c1 | 0.22 µM | 44 | 10 µM | 3.7 µM | 2.7 | 2.3 | 4.2 µM | >75% | 10 | < 3 | 0.94 µM | < 3 | 9.6 µM
6 | CN1CCN(CC#Cc2ccc3ncnc(Nc4ccc(OCc5cccc(F)c5)c(Cl)c4)c3c2)CC1 | 1 µM | 8.2 | 7.2 µM | 2.5 µM | 2.9 | 0.8 | 10 µM | >75% | 51 | < 3 | 0.16 µM | < 3 | 8.2 µM
